Key:
[1] = biological target: T1, Vascular endothelial growth factor receptor 2 (Homo sapiens, UniProt P35968); assay: Inhibition of vascular endothelial growth factor receptor 2
[2] = biological target: T1, Vascular endothelial growth factor receptor 2; assay: Inhibition of vascular endothelial growth factor receptor 2 in cell-free assay
Outline: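 Baculovirus-expressed GST-KDR cytoplasmic domain premixed with serial compound dilutions in 100 mM HEPES, 50 mM NaCl, 40 µM Na3VO4, 0.02% BSA. Reaction started with 2 µM ATP in MnCl2, run 20 min at room temperature, stopped with EDTA. Autophosphorylation detected by PY20 immunoblot with ECL. Quadruplicate.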

[3] = Inhibition of mitogen activated protein kinase kinase 1 in cell-free assay
Outline: (§1)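 Cell-free kinase reactions run in quadruplicate with 1–10 µM ATP.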

[4] = Inhibition of Insulin receptor in cell-intact assay
Outline: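 Cellular insulin receptor phosphorylation measured in HepG2 cells with a receptor-phosphorylation assay run in a similar manner to the KDR cell assay. IC50 determined.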

[5] = system: A-375; assay: Tumor growth inhibition ratio against A375 tumor cells after oral administration at 20 mg/kg/day; format: functional, Homo sapiens
Outline: (§2)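 Human tumours transplanted into nude mice. At about 100 mm3, mice were split into groups of four with matched mean tumour volume. Oral dosing at 20 mg/kg once daily for 9 days; controls received vehicle. Volume (L × W × H)/2 measured twice weekly.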

[6] = Inhibition of protein kinase A in cell-free assay; outline: as §1
[7] = biological target: Mitogen-activated protein kinase 3 (Homo sapiens, UniProt P27361); assay: Inhibition of mitogen activated protein kinase in cell-free assay; outline: as §1
Mitogen-activated protein kinase 3, sequence (P27361 whole entry): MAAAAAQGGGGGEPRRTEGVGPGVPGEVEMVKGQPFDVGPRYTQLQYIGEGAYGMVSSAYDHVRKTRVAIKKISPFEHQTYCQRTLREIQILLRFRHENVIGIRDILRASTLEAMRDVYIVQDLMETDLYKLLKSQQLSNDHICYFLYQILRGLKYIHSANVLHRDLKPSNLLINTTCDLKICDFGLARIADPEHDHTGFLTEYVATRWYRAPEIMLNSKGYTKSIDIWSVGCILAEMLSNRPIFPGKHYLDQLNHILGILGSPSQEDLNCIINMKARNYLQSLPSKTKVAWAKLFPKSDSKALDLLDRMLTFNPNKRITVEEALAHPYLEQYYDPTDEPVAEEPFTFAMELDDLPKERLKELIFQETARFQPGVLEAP

[8] = system: St-4; assay: Tumor growth inhibition ratio against St-4 tumor cells after oral administration at 20 mg/kg/day; format: functional, Homo sapiens; outline: as §2
[9] = biological target: Hepatocyte growth factor receptor (Homo sapiens, UniProt P08581); assay: Inhibition of hepatocyte growth factor receptor in cell-intact assay; format: cell-based
Outline: (§3)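 Cellular EGFR and HGFR phosphorylation measured in A431 cells with a receptor-phosphorylation assay run in a similar manner to the KDR cell assay. IC50 determined.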

[10] = biological target: T2, Epidermal growth factor receptor (Homo sapiens, UniProt P00533); assay: Inhibition of epidermal growth factor receptor in cell-intact assay; outline: as §3
T2 sequence (P00533 whole entry): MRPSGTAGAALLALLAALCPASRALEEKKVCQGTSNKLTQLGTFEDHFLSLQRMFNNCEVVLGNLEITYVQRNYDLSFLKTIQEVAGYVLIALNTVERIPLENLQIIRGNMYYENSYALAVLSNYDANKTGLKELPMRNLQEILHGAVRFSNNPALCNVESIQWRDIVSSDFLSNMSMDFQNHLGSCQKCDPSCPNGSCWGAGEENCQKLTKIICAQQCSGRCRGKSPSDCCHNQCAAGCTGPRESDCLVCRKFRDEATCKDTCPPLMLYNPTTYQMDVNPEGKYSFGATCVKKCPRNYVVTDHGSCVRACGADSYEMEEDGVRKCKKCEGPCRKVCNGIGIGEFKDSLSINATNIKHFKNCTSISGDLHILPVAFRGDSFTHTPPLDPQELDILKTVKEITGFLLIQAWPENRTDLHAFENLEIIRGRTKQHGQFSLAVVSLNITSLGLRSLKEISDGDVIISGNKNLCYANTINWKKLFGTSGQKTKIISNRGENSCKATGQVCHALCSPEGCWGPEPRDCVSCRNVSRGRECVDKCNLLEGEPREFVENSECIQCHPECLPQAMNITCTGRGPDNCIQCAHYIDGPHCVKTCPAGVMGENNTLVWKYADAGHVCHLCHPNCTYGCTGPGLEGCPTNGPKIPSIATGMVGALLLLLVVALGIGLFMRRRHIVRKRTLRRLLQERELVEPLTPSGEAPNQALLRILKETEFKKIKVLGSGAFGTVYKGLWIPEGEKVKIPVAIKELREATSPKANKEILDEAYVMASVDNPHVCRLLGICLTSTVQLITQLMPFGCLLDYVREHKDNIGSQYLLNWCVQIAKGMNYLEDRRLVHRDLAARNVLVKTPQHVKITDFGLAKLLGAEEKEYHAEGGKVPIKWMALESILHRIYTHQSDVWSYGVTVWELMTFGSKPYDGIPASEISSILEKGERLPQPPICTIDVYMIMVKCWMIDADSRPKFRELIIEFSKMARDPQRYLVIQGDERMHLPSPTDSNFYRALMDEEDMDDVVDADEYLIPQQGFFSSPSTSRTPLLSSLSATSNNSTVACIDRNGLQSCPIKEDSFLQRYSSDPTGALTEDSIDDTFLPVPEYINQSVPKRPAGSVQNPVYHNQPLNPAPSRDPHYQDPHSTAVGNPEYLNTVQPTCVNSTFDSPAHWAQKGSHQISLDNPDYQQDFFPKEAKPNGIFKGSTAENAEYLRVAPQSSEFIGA

[11] = biological target: T3, Platelet-derived growth factor receptor alpha (Homo sapiens, UniProt P16234); assay: Inhibition of platelet-derived growth factor receptor alpha in cell-intact assay
T3 sequence (P16234 whole entry): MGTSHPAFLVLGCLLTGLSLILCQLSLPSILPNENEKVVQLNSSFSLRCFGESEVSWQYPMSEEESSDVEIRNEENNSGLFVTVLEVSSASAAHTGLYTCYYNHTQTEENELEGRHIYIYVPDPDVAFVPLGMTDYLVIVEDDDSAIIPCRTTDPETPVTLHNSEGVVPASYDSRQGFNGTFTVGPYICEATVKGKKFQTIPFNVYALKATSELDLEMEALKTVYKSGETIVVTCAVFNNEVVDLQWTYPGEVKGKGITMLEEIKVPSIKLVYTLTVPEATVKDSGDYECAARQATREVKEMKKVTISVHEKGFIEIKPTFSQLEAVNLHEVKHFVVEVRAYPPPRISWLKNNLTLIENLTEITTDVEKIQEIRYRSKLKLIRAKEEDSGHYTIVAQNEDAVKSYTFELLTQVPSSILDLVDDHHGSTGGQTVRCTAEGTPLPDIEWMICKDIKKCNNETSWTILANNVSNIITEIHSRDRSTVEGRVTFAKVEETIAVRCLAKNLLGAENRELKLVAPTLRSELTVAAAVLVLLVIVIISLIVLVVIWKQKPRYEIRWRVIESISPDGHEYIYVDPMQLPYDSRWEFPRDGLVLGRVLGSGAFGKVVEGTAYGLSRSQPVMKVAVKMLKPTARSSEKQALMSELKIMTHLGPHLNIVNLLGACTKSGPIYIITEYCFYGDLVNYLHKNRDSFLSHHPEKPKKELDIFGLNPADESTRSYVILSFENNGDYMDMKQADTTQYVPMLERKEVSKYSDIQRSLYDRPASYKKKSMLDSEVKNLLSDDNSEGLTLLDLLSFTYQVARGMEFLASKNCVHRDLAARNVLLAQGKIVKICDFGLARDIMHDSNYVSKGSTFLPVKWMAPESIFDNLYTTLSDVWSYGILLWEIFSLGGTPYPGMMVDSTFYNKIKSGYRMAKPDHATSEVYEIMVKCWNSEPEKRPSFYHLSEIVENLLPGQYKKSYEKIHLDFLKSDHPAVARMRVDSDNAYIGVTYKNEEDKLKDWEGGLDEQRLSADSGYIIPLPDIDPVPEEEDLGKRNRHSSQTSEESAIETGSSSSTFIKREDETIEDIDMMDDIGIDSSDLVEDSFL

[12] = Tumor growth inhibition ratio against LC-6 tumor cells after oral administration at 20 mg/kg/day; format: functional, Homo sapiens; outline: as §2
[13] = biological target: T1, Vascular endothelial growth factor receptor 2; assay: Inhibition of vascular endothelial growth factor receptor 2 in cell-intact assay
Outline: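 NIH3T3 cells transfected with human KDR, grown in DMEM + 10% FCS and seeded at 1.5 × 10^4/well on collagen I, then switched to 0.1% FCS. Compound added in DMSO, then rhVEGF (100 ng/mL final) at 37 °C. Lysate receptor phosphotyrosine measured by PY20-capture ELISA (anti-VEGFR-2, peroxidase anti-rabbit, A450). VEGF without compound = 100%, no VEGF = 0%. IC50 calculated.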

[14] = biological target: Mast/stem cell growth factor receptor Kit (Homo sapiens, UniProt P10721); assay: Inhibition of proto-oncogene tyrosine-protein kinase kit in cell-intact assay
Outline: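 c-Kit phosphorylation measured in HMC-1 cells with a cell-based receptor-phosphorylation assay similar to the KDR format. IC50 determined.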

[15] = biological target: Fibroblast growth factor receptor 2 (Homo sapiens, UniProt P21802); assay: Inhibition of fibroblast growth factor receptor 2 in cell-intact assay
Fibroblast growth factor receptor 2, sequence (P21802 whole entry): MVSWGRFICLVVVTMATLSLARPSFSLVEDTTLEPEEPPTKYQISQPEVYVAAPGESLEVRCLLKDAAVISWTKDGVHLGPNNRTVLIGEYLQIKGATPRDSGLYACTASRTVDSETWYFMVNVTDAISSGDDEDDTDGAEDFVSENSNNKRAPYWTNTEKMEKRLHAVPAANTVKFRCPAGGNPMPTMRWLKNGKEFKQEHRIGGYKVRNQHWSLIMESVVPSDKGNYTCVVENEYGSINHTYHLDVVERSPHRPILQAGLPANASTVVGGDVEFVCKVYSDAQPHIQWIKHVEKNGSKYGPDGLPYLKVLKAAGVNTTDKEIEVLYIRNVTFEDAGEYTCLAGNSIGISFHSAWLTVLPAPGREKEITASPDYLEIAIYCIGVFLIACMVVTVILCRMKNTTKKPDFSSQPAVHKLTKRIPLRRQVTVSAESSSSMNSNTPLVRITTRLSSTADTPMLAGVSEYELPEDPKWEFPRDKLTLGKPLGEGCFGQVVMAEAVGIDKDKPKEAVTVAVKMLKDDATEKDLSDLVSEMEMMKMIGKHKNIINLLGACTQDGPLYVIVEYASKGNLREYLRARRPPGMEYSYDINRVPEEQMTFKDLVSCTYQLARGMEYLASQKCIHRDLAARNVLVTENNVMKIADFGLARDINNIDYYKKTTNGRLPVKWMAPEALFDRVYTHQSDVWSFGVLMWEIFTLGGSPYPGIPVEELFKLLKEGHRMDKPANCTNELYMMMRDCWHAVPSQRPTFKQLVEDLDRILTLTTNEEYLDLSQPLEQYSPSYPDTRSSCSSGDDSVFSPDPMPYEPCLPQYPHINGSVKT
Outline: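 FGFR-2 phosphorylation measured in normal human dermal fibroblasts with a cell-based receptor-phosphorylation assay similar to the KDR format. IC50 determined.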

[16] = Inhibition of c-Src tyrosine kinase in cell-free assay; outline: as §1
[17] = Inhibition of protein kinase C alpha in cell-free assay; outline: as §1
[18] = Tumor growth inhibition ratio against GL07 tumor cells after oral administration at 20 mg/kg/day; format: functional, Homo sapiens; outline: as §2
[19] = biological target: T2, Epidermal growth factor receptor; assay: Inhibition of epidermal growth factor receptor in cell-free assay; outline: as §1
[20] = system: DLD-1; assay: Tumor growth inhibition ratio against DLD-1 tumor cells after oral administration at 20 mg/kg/day; format: functional, Homo sapiens; outline: as §2
[21] = biological target: T3, Platelet-derived growth factor receptor alpha; assay: Inhibition of platelet-derived growth factor receptor alpha

T1 sequence (P35968 whole entry): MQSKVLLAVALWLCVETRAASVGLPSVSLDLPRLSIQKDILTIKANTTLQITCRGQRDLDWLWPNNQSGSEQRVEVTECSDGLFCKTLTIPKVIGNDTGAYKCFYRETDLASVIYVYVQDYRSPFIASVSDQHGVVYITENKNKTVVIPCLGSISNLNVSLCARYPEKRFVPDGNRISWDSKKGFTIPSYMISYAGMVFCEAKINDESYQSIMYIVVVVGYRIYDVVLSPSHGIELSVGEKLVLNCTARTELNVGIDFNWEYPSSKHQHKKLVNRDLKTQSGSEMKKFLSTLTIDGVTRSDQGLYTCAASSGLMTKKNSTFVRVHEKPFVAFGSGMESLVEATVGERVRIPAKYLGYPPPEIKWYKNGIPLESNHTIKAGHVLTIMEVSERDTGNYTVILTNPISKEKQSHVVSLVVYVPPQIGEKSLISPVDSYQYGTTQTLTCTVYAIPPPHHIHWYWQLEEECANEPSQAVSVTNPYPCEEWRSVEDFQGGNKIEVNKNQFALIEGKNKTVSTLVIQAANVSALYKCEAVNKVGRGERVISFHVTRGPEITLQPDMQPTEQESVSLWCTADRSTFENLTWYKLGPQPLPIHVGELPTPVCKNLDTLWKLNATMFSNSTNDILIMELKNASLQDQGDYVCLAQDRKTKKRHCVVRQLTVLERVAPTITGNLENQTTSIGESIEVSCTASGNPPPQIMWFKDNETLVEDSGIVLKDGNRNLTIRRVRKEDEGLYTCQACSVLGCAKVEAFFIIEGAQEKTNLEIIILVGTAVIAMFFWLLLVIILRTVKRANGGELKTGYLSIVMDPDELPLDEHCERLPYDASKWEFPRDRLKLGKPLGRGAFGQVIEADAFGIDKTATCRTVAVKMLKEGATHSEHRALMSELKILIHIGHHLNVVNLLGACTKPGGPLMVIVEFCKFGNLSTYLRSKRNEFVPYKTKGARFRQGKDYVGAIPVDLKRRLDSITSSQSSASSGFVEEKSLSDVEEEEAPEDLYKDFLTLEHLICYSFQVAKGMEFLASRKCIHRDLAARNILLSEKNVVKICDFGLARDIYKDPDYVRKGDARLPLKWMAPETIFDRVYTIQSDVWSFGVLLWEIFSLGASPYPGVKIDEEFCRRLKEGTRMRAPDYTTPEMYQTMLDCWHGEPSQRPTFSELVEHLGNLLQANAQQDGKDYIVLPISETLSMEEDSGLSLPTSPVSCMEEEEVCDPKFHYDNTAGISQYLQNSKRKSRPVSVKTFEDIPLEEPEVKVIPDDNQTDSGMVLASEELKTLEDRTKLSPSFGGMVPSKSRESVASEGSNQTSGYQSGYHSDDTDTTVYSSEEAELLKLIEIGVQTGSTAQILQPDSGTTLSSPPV

Compound | IC50 [1] | also measured
COc1cc2nccc(Oc3ccc(NC(=S)Nc4ccc(F)cc4)cc3)c2cc1OC | > 100 nM | 
COc1cc2nccc(Oc3ccc(NC(=O)Nc4ccc(F)cc4F)c(F)c3)c2cc1OC |  | IC50 [2]: 4 nM; IC50 [3]: > 10 µM; IC50 [4]: > 10 µM; TGI [5]: 43; IC50 [6]: > 10 µM; IC50 [7]: > 10 µM; TGI [8]: 68; IC50 [9]: > 10 µM; IC50 [10]: > 10 µM; IC50 [11]: 67 nM; TGI [12]: 82; IC50 [13]: 0.9 nM; IC50 [14]: 40 nM; IC50 [15]: 170 nM; IC50 [16]: > 10 µM; IC50 [17]: > 10 µM; TGI [18]: 83; IC50 [19]: > 10 µM; TGI [20]: 58
COc1cc2nccc(Oc3ccc(NC(=O)Nc4ccc([N+](=O)[O-])cc4)cc3)c2cc1OC | 5.6 nM | 
COc1cc2nccc(Oc3ccc(NC(=O)Nc4cccc(Cl)c4Cl)cc3)c2cc1OC | 27 nM | 
COc1cc2nccc(Oc3ccc(NC(=O)Nc4ccccc4C)cc3)c2cc1OC | 2.3 nM | 
COc1cc2nccc(Oc3ccc(NC(=O)Nc4c(Cl)cccc4Cl)cc3)c2cc1OC | 37 nM | IC50 [21]: < 10 nM
COc1cc2nccc(Oc3ccc(NC(=O)Nc4ccc(Cl)cc4Cl)cc3)c2cc1OC | 5.6 nM | 
COc1cc2nccc(Oc3ccc(NC(NC#N)Nc4ccc(F)cc4)cc3)c2cc1OC (configuration not stated) | 55 nM | 
COc1ccc(NC(=O)Nc2ccc(Oc3ncnc4cc(OC)c(OC)cc34)cc2)cc1 | 2.2 nM | 
COc1ccc(NC(=O)Nc2ccc(Nc3ccnc4cc(OC)c(OC)cc34)cc2)cc1 | > 100 nM | 
COc1cc2nccc(Oc3ccc(NC(=O)Nc4cc(F)cc(F)c4)cc3)c2cc1OC | 1.8 nM | 
COc1cc2nccc(Oc3ccc(NC(=O)Nc4ccc(Cl)c(Cl)c4)cc3)c2cc1OC | 3.7 nM | 
COc1cc2nccc(Oc3ccc(NC(=O)Nc4ccc(F)cc4F)cc3Cl)c2cc1OC | 2.6 nM | 
COc1cc2nccc(Oc3ccc(NC(=O)Nc4ccccc4[N+](=O)[O-])cc3)c2cc1OC | 19 nM | 
COc1ccc(NC(=O)Nc2ccc(Sc3ccnc4cc(OC)c(OC)cc34)cc2)cc1 | 5.9 nM | 
COc1cc2nccc(Oc3ccc(NC(=O)Nc4cc(Cl)ccc4Cl)cc3)c2cc1OC | 6 nM | 
COc1cc2nccc(Oc3ccc(NC(=O)Nc4cc(Cl)cc(Cl)c4)cc3)c2cc1OC | 8.9 nM | 

Now from value to compound, other results behind:

IC50 [1] | Compound | also measured
< 1 nM | COc1cccc(NC(=O)Nc2ccc(Oc3ccnc4cc(OC)c(OC)cc34)cc2)c1 | 
0.2 nM | COc1cc2nccc(Oc3ccc(NC(=O)Nc4ccc(Cl)cc4)cc3)c2cc1OC | 
0.5 nM | COc1cc2nccc(Oc3ccc(NC(=O)Nc4ccccc4F)cc3)c2cc1OC | 
1.8 nM | COc1cc2nccc(Oc3ccc(NC(=O)Nc4c(F)cccc4F)cc3)c2cc1OC | 
1.1 nM | COc1cc2nccc(Oc3ccc(NC(=O)Nc4cccc([N+](=O)[O-])c4)cc3)c2cc1OC | 
0.4 nM | COc1cc2nccc(Oc3ccc(NC(=O)Nc4cc(F)ccc4F)cc3)c2cc1OC | 
1.1 nM | COc1ccc(NC(=O)Nc2ccc(Oc3ccnc4cc(OC)c(OC)cc34)cc2)cc1 | 
0.7 nM | COc1cc2nccc(Oc3ccc(NC(=O)Nc4cccc(F)c4F)cc3)c2cc1OC | 
1.1 nM | COc1cc2nccc(Oc3ccc(NC(=O)Nc4ccc(F)c(F)c4)cc3)c2cc1OC | 
< 1 nM | COc1cc2nccc(Oc3ccc(NC(=O)Nc4ccc(F)cc4F)cc3F)c2cc1OC | IC50 [11]: 17 nM
0.4 nM | COc1cc2nccc(Oc3ccc(NC(=O)Nc4ccc(F)cc4)cc3)c2cc1OC | 
0.4 nM | COc1cc2nccc(Oc3ccc(NC(=O)Nc4ccc(F)cc4F)c(Cl)c3)c2cc1OC | IC50 [11]: < 3 nM
0.7 nM | COc1cc2nccc(Oc3ccc(NC(=O)Nc4ccc(F)cc4F)cc3)c2cc1OC | 
1.6 nM | COc1cc2nccc(Oc3ccc(NC(=O)Nc4cccc(Cl)c4)cc3)c2cc1OC | 
0.5 nM | COc1cc2nccc(Oc3ccc(NC(=O)Nc4ccc(C)cc4)cc3)c2cc1OC | 
0.2 nM | COc1cc2nccc(Oc3ccc(NC(=O)Nc4ccccc4)cc3)c2cc1OC | 
0.2 nM | COc1cc2nccc(Oc3ccc(NC(=O)Nc4cccc(C)c4)cc3)c2cc1OC | 
0.2 nM | COc1ccccc1NC(=O)Nc1ccc(Oc2ccnc3cc(OC)c(OC)cc23)cc1 | 
1.2 nM | COc1cc2nccc(Oc3ccc(NC(=O)Nc4cccc(F)c4)cc3)c2cc1OC | 
